Data set [1] is described as follows: Cytotoxicity against human SGC7901 cells after 48 hrs by MTT assay. It is filed as functional, cell-based. The conditions noted are these: SGC-7901, 48 h. The method in brief: (§1)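 Cells seeded at 10⁴ per well in DMEM with 10% FBS and grown overnight. Compound at a range of concentrations for 48 h, in triplicate. MTT (5 mg mL⁻¹ stock) added for the last 4 h, formazan dissolved in DMSO, absorbance read at 570 nm. Percent inhibition used to derive IC50. Values are mean ± SEM of at least three independent experiments.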

The test system of a further data set is MCF7. The data set is described as follows: Cytotoxicity against human MCF7 cells after 48 hrs by MTT assay. The format is functional, cell-based. The conditions noted are these: MCF7, 48 h. The method in brief:
as §1

The nature of data set [2]: Cytotoxicity against human H460 cells after 48 hrs by MTT assay. The format is functional, cell-based. The following applies: NCI-H460, 48 h. The method in brief:
as §1
A general note: Tetrazolium dyes change colour on reduction, which living cells bring about.

A further data set concerns EJ. Kind of data set: Cytotoxicity against human EJ cells after 48 hrs by MTT assay. The format is functional, cell-based. The method in brief:
as §1

Data set [3] deals with SMMC-7721. Kind of data set: Cytotoxicity against human SMMC7721 cells after 48 hrs by MTT assay. The format is functional, cell-based. The following applies: SMMC-7721, 48 h. The method in brief: as §1
A short description of data set [4]: Aqueous solubility of the compound in 10% PEG400 aqueous solution after 24 hrs by HPLC analysis. The format is physicochemical. The method in brief:
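Roughly 20.0 mg of solid in 5 mL of 10% PEG400 in water. Sonicated 10 min, then stirred 24 h at 25 °C in a water bath. Centrifuged 10 min at 10,000 rpm and the supernatant passed through a microporous membrane. Concentration measured by HPLC against a standard curve.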

Data set [5] can be described thus: Lipophilicity, log P of the compound in 10% PEG400 aqueous solution. The format is physicochemical.
Data set [6] in a line: Cytotoxicity against human PANC1 cells after 48 hrs by MTT assay. It is filed as functional, cell-based. The following applies: PANC-1, 48 h. Summed up: as §1
The next data set concerns SK-OV-3. Kind of data set: Cytotoxicity against human SKOV3 cells after 48 hrs by MTT assay. It is filed as functional, cell-based. The conditions noted are these: SK-OV-3, 48 h. Summed up:
as §1

Data set [7] concerns SMMC-7721. The data set is described as follows: Induction of apoptosis in human SMMC7721 cells assessed as viable cells at 12 uM after 48 hrs by annexin V-FITC/propidium iodide staining-based flow cytometry (reference value: 93.81%). It is filed as functional. The conditions noted are these: SMMC-7721, 48 h, read-out: Activity. A general note: Flow cytometry measures light scatter and fluorescence of single cells or particles in a stream.

Data set [8] has as its system SMMC-7721. Kind of data set: Induction of apoptosis in human SMMC7721 cells assessed as late apoptotic cells at 12 uM after 48 hrs by annexin V-FITC/propidium iodide staining-based flow cytometry (reference value: 1.55%). The format is functional.
The test system of data set [9] is SMMC-7721. The data set is described as follows: Inhibition of Ras in human SMMC7721 cells assessed as reduction in phosphorylated Akt level at 12 uM after 8 hrs by immunoblotting analysis. The format is cell-based. Summed up:
(§2)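 SMMC-7721 cells at 1.5 × 10⁵/mL treated with 3.0, 6.0 or 12 µmol/L compound or vehicle for 8 h. Cells lysed, 50 µg protein per lane run on 12% SDS–PAGE gels. Blots probed for total and phospho-ERK1/2 (Thr202/Tyr204), total and phospho-Akt (Ser473), and β-actin. Densitometry relative to β-actin. Means ± SEM of three experiments.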
(In general: Immunoblotting shows a protein as a band on a membrane.)

For data set [10], the system named is SMMC-7721. Kind of data set: Induction of apoptosis in human SMMC7721 cells assessed as early apoptotic cells at 12 uM after 48 hrs by annexin V-FITC/propidium iodide staining-based flow cytometry (reference value: 3.87%). It is filed as functional.
Data set [11] relates to SMMC-7721. The data set is described as follows: Inhibition of Ras in human SMMC7721 cells assessed as reduction in phosphorylated ERK1 level at 12 uM after 8 hrs by immunoblotting analysis. The format is cell-based. The method in brief: as §2
In data set [12] the test system is SMMC-7721. The data set is described as follows: Inhibition of Ras in human SMMC7721 cells assessed as reduction in phosphorylated ERK2 level at 12 uM after 8 hrs by immunoblotting analysis. It is filed as cell-based. The method in brief:
as §2

Data set [13] deals with SMMC-7721. The data set is described as follows: Induction of apoptosis in human SMMC7721 cells assessed as necrotic cells at 12 uM after 48 hrs by annexin V-FITC/propidium iodide staining-based flow cytometry (reference value: 0.77%). It is filed as functional.

In brackets after ≈: the same amount, converted by molar mass. Activity calls are given as the source filed them. No cut-off for these calls is given here.

By IC50 is commonly meant the concentration at which inhibition is half-maximal. As usually defined, the solubility is how much of the substance goes into solution per volume. High values mean much dissolved substance, low ones little dissolved substance. The logP is a log measure of how a compound divides between an organic and an aqueous phase. Lower therefore signals a more hydrophilic compound. As for `CC(C)=CCC/C(C)=C/CC/C(C)=C/CSc1ccccc1C(=O)NCCCCCN`, the IC50 was 7.35 µM in data set [1]; 7.83 µM in the data set on MCF7; 8.84 µM in data set [2]; 9.85 µM in the data set with EJ; 9.21 µM with SMMC-7721 [3]; 7.56 µM in data set [6]. Besides, the IC50 in the data set on SK-OV-3 came out at 7.13 µM. Further, the solubility at 24 h in data set [4] is 18000 µg/mL (≈ 40.6 mM). The log partition coefficient (logP) in data set [5] came out at 5.98.
For the molecule `CC(C)=CCC/C(C)=C/CC/C(C)=C/CSc1ccccc1C(=O)NCCCCCCN`, the half-maximal inhibitory concentration (IC50) is 7.87 µM in data set [1]; 8.01 µM in the data set on MCF7; 7.52 µM in data set [2]; 10.1 µM in the data set on EJ; 7.93 µM in the data set on SMMC-7721 [3]; 8.69 µM in [6]. For the same molecule, in the data set with SK-OV-3, the IC50 came to 7.66 µM.
As to `CC(C)=CCC/C(C)=C/CC/C(C)=C/CSc1ccccc1C(=O)NCCOCCNC(=O)c1ccccc1SC/C=C(\C)CC/C=C(\C)CCC=C(C)C`, the 50% inhibitory concentration (IC50) in [1] was 43.8 µM; in the data set with MCF7 it was 30 µM; in data set [2], 43.5 µM; in the data set on EJ, 27.8 µM; in the data set on SMMC-7721 [3] it was 29 µM; in data set [6], 29.8 µM. In the data set on SK-OV-3, this molecule showed an IC50 of 34.4 µM.
Turning to `CC(C)=CCC/C(C)=C/CC/C(C)=C/CSc1ccccc1C(=O)NCCCNC(=O)c1ccccc1SC/C=C(\C)CC/C=C(\C)CCC=C(C)C`, the IC50 (in [1]; with MCF7; in data set [2]; with EJ; with SMMC-7721 [3]; in [6]) was above 50 µM throughout. In the data set with SK-OV-3, this molecule gave an IC50 above 50 µM.
Consider `CC(C)=CCC/C(C)=C/CC/C(C)=C/CSc1ccccc1C(=O)O` [SALIRASIB], for which the IC50 in [1] came out at 41.3 µM; in the data set on MCF7, 49.1 µM; in data set [2], 49.2 µM; with EJ it was 47.6 µM; in the data set on SMMC-7721 [3] it was 69.7 µM; in data set [6] it was 53.6 µM. For the same molecule, half-maximal inhibition in the data set on SK-OV-3 (IC50) required 51.2 µM. The viability at 12 µM in the data set on SMMC-7721 [7] amounted to 80.4%. Moreover, the Activity is listed as 5.87% with SMMC-7721 [8], 13.49% in the data set on SMMC-7721 [10] and 0.21% in the data set with SMMC-7721 [13]. The result with SMMC-7721 [9], with SMMC-7721 [11] and in the data set on SMMC-7721 [12] was Active. Besides, the solubility at 24 h in [4] was determined as 3650 µg/mL (≈ 10.2 mM). In data set [5], the logP is 6.32.
Take `CC(C)=CCC/C(C)=C/CC/C(C)=C/CSc1ccccc1C(=O)NCCN`: the IC50 in data set [1] was 33.8 µM; with MCF7, 28.7 µM; in data set [2] it was 36 µM; with EJ, above 50 µM; in the data set with SMMC-7721 [3] it was 25.2 µM; in [6], above 50 µM. This molecule returned an IC50 with SK-OV-3 of 31.6 µM.
As to `CC(C)=CCC/C(C)=C/CC/C(C)=C/CSc1ccccc1C(=O)NCCCCCCNC(=O)c1ccccc1SC/C=C(\C)CC/C=C(\C)CCC=C(C)C`, the IC50 in [1] is above 50 µM; in the data set with MCF7, 40.6 µM; in data set [2], above 50 µM; in the data set with EJ, 43.9 µM; in the data set on SMMC-7721 [3], above 50 µM; in data set [6], above 50 µM. The molecule also gave a half-maximal inhibitory concentration (IC50) in the data set on SK-OV-3 above 50 µM.
In the case of `CNC(=O)c1cc(Oc2ccc(NC(=O)Nc3ccc(Cl)c(C(F)(F)F)c3)cc2)ccn1` [SORAFENIB], the concentration for half-maximal inhibition (IC50) was found to be 11.5 µM in [1]; 9.12 µM with MCF7; 10.8 µM in data set [2]; 22.9 µM with EJ; 18.7 µM with SMMC-7721 [3]; 12.3 µM in data set [6]. In the data set on SK-OV-3, this molecule registered an IC50 of 9.25 µM.
For `CC(C)=CCC/C(C)=C/CC/C(C)=C/CSc1ccccc1C(=O)N1CCNCC1`, the half-inhibitory concentration (IC50) in data set [1] was 25.7 µM; in the data set with MCF7, 34.1 µM; in data set [2], 26.3 µM; with EJ, 27.5 µM; with SMMC-7721 [3] it was 32.4 µM; in data set [6], 22.5 µM. The molecule further yielded an IC50 with SK-OV-3 above 50 µM.
In the case of `CC(C)=CCC/C(C)=C/CC/C(C)=C/CSc1ccccc1C(=O)NCCCCN`, the half-inhibitory concentration (IC50) in data set [1] amounted to 11.2 µM; in the data set with MCF7, 11.2 µM; in data set [2], 12.5 µM; in the data set with EJ, 13.1 µM; with SMMC-7721 [3], 15 µM; in data set [6] it was 10.5 µM. In the data set on SK-OV-3, this molecule had an IC50 of 7.8 µM.
For the molecule `CC(C)=CCC/C(C)=C/CC/C(C)=C/CSc1ccccc1C(=O)N1CCN(C(=O)c2ccccc2SC/C=C(\C)CC/C=C(\C)CCC=C(C)C)CC1`, the IC50 (in data set [1]; in the data set on MCF7; in data set [2]; in the data set with EJ; with SMMC-7721 [3]; in data set [6]) was above 50 µM in each case. In the data set on SK-OV-3, this molecule gave an IC50 above 50 µM.
As to `CC(C)=CCC/C(C)=C/CC/C(C)=C/CSc1ccccc1C(=O)NCCNC(=O)c1ccccc1SC/C=C(\C)CC/C=C(\C)CCC=C(C)C`, the 50% inhibitory concentration (IC50) (in [1]; with MCF7; in [2]; in the data set with EJ; with SMMC-7721 [3]; in data set [6]) was above 50 µM throughout. In the data set with SK-OV-3, this molecule registered an IC50 above 50 µM.
Turning to `CC(C)=CCC/C(C)=C/CC/C(C)=C/CSc1ccccc1C(=O)NCCCCCNC(=O)c1ccccc1SC/C=C(\C)CC/C=C(\C)CCC=C(C)C`, the IC50 in data set [1] was above 50 µM; in the data set on MCF7, above 50 µM; in data set [2], 47.1 µM; in the data set on EJ it was 39.5 µM; with SMMC-7721 [3], 36.2 µM; in data set [6], above 50 µM. This molecule also gave an IC50 in the data set on SK-OV-3 of 41.9 µM. The solubility at 24 h in data set [4] is below 10 µg/mL.
`CC(C)=CCC/C(C)=C/CC/C(C)=C/CSc1ccccc1C(=O)NCCCCNC(=O)c1ccccc1SC/C=C(\C)CC/C=C(\C)CCC=C(C)C`: the IC50 was above 50 µM in data set [1]; 45.8 µM in the data set on MCF7; above 50 µM in [2]; above 50 µM in the data set with EJ; above 50 µM in the data set on SMMC-7721 [3]; above 50 µM in data set [6]. The molecule further came in with an IC50 in the data set on SK-OV-3 above 50 µM.
Take `CC(C)=CCC/C(C)=C/CC/C(C)=C/CSc1ccccc1C(=O)NCCCN`: the IC50 in [1] turned out to be 12.8 µM; in the data set on MCF7, 13.7 µM; in data set [2], 20.4 µM; in the data set on EJ it was 17.2 µM; in the data set with SMMC-7721 [3], 10.6 µM; in [6], 11.8 µM. Besides, in the data set on SK-OV-3, the midpoint of inhibition, the IC50, lay at 12.3 µM.
